Calls of active or inactive are those of the source. The calls are words filed in the database; no cut-off is given here.
Key:
[1] = Cytotoxicity against rat RBL2H3 cells after 12 hrs by MTT assay; format: cell-based; details: RBL-2H3, 12 h
In short: (§1)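 MTT viability assay in RBL-2H3 cells grown to 70-80% confluence and then exposed to compound; untreated and ≤0.5% DMSO cultures served as controls. MTT stock 5 mg/mL was diluted 1:10 into medium 3 h before the end of exposure, then incubated 2 h at 37 °C. Formazan was dissolved in DMSO and read at 600 nm. Viability is given as % of control OD, ≥3 repeats, and IC50 was derived from this.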

[2] = Cytotoxicity against rat RBL2H3 cells at 200 uM after 12 hrs by MTT assay; format: cell-based; details: rbl-2h3, 12 h; in short: as §1
[3] = test system: RBL-2H3; test: Antiallergic activity in mIgE-DNP and DNP-BSA-stimulated rat RBL2H3 cells assessed as inhibition of beta-hexosaminidase release at 1 uM pretreated before mIgE-DNP challenge measured after 12 hrs relative to control; format: functional
In short: (§2)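 RBL-2H3 cells (DMEM, 10% FBS) seeded at 1 × 10^5/well and left 4-6 h at 37 °C to adhere. Compound was added at final concentrations for various pretreatment times, then mIgE-DNP was added for 16 h. Cells were washed in Tyrode's buffer (pH 7.4, 1 mg/mL BSA) and challenged with DNP-BSA 1 µg/mL for 1 h at 37 °C. Supernatant was incubated with p-NAG in citrate pH 4.5 for 1 h at 37 °C and read at A405. Inhibition was calculated against Triton X-100 total-release and spontaneous-release controls.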

[4] = test system: RBL-2H3; test: Antiallergic activity in mIgE-DNP and DNP-BSA-stimulated rat RBL2H3 cells assessed as inhibition of beta-hexosaminidase release at 100 uM pretreated before mIgE-DNP challenge measured after 12 hrs; format: functional, cell-based; in short: as §2
[5] = test system: RBL-2H3; test: Antiallergic activity in mIgE-DNP and DNP-BSA-stimulated rat RBL2H3 cells assessed as inhibition of beta-hexosaminidase release at 200 uM pretreated before mIgE-DNP challenge measured after 12 hrs; format: functional, cell-based; in short: as §2
[6] = test system: RBL-2H3; test: Antiallergic activity in mIgE-DNP and DNP-BSA-stimulated rat RBL2H3 cells assessed as inhibition of beta-hexosaminidase release at 1 uM pretreated before mIgE-DNP challenge measured after 24 hrs relative to control; format: functional; in short: as §2
[7] = test system: RBL-2H3; test: Antiallergic activity in mIgE-DNP and DNP-BSA-stimulated rat RBL2H3 cells assessed as inhibition of beta-hexosaminidase release at 1 uM pretreated before mIgE-DNP challenge measured after 48 hrs relative to control; format: functional; in short: as §2
[8] = test system: RBL-2H3; test: Antiallergic activity in mIgE-DNP and DNP-BSA-stimulated rat RBL2H3 cells assessed as inhibition of beta-hexosaminidase release at 100 uM pretreated before mIgE-DNP challenge measured after 24 hrs relative to control; format: functional; in short: as §2
[9] = test system: RBL-2H3; test: Antiallergic activity in mIgE-DNP and DNP-BSA-stimulated rat RBL2H3 cells assessed as inhibition of beta-hexosaminidase release at 100 uM pretreated before mIgE-DNP challenge measured after 48 hrs relative to control; format: functional; in short: as §2
[10] = test system: RBL-2H3; test: Antiallergic activity in mIgE-DNP and DNP-BSA-stimulated rat RBL2H3 cells assessed as inhibition of beta-hexosaminidase release at 200 uM pretreated before mIgE-DNP challenge measured after 24 hrs relative to control; format: functional; in short: as §2
[11] = test system: RBL-2H3; test: Antiallergic activity in mIgE-DNP and DNP-BSA-stimulated rat RBL2H3 cells assessed as inhibition of beta-hexosaminidase release at 200 uM pretreated before mIgE-DNP challenge measured after 48 hrs relative to control; format: functional; in short: as §2
[12] = Cytotoxicity against rat RBL2H3 cells at 120 uM after 12 hrs by MTT assay; format: cell-based; details: rbl-2h3, 12 h; in short: as §1
[13] = test system: RBL-2H3; test: Antiallergic activity in mIgE-DNP and DNP-BSA-stimulated rat RBL2H3 cells assessed as inhibition of beta-hexosaminidase release at 200 uM pretreated before mIgE-DNP challenge; format: functional, cell-based; details: TDE = time-dependent effect; in short: as §2
[14] = test system: RBL-2H3; test: Antiallergic activity in mIgE-DNP and DNP-BSA-stimulated rat RBL2H3 cells assessed as inhibition of beta-hexosaminidase release pretreated before mIgE-DNP challenge measured after 12 to 48 hrs; format: functional, cell-based; in short: as §2

| Structure (SMILES) | IC50 [1] [µM] | Activity [2] | inhibition at 1 µM [3] [%] | inhibition [4] | inhibition [5] | inhibition at 1 µM [6] [%] | inhibition at 1 µM [7] [%] | inhibition [8] | inhibition [9] | inhibition [10] | inhibition [11] | Activity [12] | inhibition [13] | inhibition [14] |
| --- | --- | --- | --- | --- | --- | --- | --- | --- | --- | --- | --- | --- | --- | --- |
| CCCCC[C@H](O)CC(=O)CCc1ccc(O)c(OC)c1 [GINGEROL] | 185 | Toxic | 60 | Active | Active | 60 | 60 | Active | Active | Active | Active | – | – | – |
| CCCCC/C=C/C(=O)CCc1ccc(O)c(OC)c1 [SHOGAOL] | 90.4 | – | – | – | – | – | – | – | – | – | – | Toxic | – | – |
| CCCCCCCCC[C@H](O)CC(=O)CCc1ccc(O)c(OC)c1 | 112 | – | 60 | Active | Active | 60 | 60 | Active | Active | Active | Active | Toxic | – | – |
| CCCCCC(=O)/C=C(O)/C=C/c1ccc(O)c(OC)c1 | 38.5 | – | 60 | Active | Active | 60 | 60 | Active | Active | Active | Active | – | – | – |
| COc1cc(CCC(=O)CC(O)CCc2ccc(O)c(OC)c2)ccc1O (stereo not drawn) [HEXAHYDROCURCUMIN] | 152 | Toxic | – | – | – | – | – | – | – | – | – | – | tde | Dose-dependent effect |
